Consider eleven molecules from ChEMBL document CHEMBL1268933, “Discovery of a vorapaxar analog with increased aqueous solubility” (Bioorg Med Chem Lett, 2010).

Converted amounts (≈) assume the structure as drawn. The source made the active and inactive calls. No cut-off for these calls is given here. Where only a bound is given, the exact number is not on record here.

The target of series [1] is T1, Proteinase-activated receptor 1 (Homo sapiens, UniProt P25116).
T1 sequence (P25116 whole entry): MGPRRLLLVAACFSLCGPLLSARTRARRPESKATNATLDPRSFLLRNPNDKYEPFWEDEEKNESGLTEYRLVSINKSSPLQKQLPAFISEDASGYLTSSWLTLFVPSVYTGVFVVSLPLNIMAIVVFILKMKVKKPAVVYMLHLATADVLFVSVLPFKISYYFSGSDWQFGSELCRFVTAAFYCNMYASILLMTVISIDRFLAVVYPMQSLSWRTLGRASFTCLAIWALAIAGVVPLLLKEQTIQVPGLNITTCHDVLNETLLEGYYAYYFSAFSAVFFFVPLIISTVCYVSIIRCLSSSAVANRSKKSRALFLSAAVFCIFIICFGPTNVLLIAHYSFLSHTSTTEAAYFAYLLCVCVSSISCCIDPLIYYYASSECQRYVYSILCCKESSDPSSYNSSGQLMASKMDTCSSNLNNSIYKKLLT
The series is described as follows: Displacement of high affinity TRAP form human platelet PAR1. The gist of the method:
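Radioligand binding using human platelet membranes as PAR-1 source and tritiated haTRAP as radioligand; run in duplicate, compounds of high interest repeated n≥5 (SD 20%); Ki reported.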

Series [2] in a line: Kinetic solubility of the compound. The series is classed as physicochemical. The gist of the method:
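Kinetic solubility: DMSO serial dilutions added to 10 mM phosphate buffer pH 7.4, equilibrated 30 min at room temperature; precipitate detected by nephelometry; solubility taken as highest concentration not scattering light.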

Series [3] can be described thus: AUC in rat. Conditions: plasma. The series is classed as ADME, organism-based. In short, it runs like this:
(§1)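 High-throughput format rat pharmacokinetic screen; plasma AUC and Cmax determined.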

Series [4] can be described thus: Cmax in rat. The series is classed as ADME, organism-based. The conditions noted are these: in vivo. In short, it runs like this: as §1
Series [5] in a line: Equilibrium solubility of the compound after 24 hrs. The series is classed as physicochemical.
Series [6] relates to Platelet. The series is described as follows: Ex-vivo inhibition of PAR1-mediated aggregation of high affinity TRAP-stimulated cynomolgus monkey platelet at 0.1 mg/kg, po administered as single dose measured after 24 hrs. The conditions noted are these: Macaca fascicularis. The series is classed as functional. In short, it runs like this:
(§2)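 Cynomolgus monkeys (n = 3) given single oral dose of 0.1 or 0.3 mg/kg; ex vivo haTRAP-induced platelet aggregation measured at time points out to 24 h.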

Series [7] has as its system Platelet. The experiment in a line: Ex-vivo inhibition of PAR1-mediated aggregation of high affinity TRAP-stimulated cynomolgus monkey platelet at 0.1 mg/kg, po administered as single dose measured up to 6 hrs. The series is classed as functional, organism-based. Also noted: dose 0.1 mg/kg. The conditions noted are these: Macaca fascicularis. In short, it runs like this: as §2

Series [8] deals with Platelet. The series is described as follows: Ex-vivo inhibition of PAR1-mediated aggregation of high affinity TRAP-stimulated cynomolgus monkey platelet at 0.3 mg/kg, po administered as single dose measured after 24 hrs. Further details: dose 0.3 mg/kg. The series is classed as functional, organism-based. Conditions: Macaca fascicularis. In short, it runs like this:
as §2

Series [9] can be described thus: Tmax in monkey at 0.1 mg/kg, po. The series is classed as ADME, organism-based, Macaca mulatta. Also noted: dose 0.1 mg/kg, route oral. The conditions noted are these: rhesus monkey, in vivo.
Series [10] in a line: Tmax in monkey at 1 mg/kg, po. The format is ADME, organism-based, Macaca mulatta. Further details: dose 1 mg/kg, route oral. Conditions: rhesus monkey, in vivo.
Series [11] can be described thus: AUC (0 to 24 hrs) in monkey at 0.1 mg/kg, po. The conditions noted are these: rhesus monkey, plasma. Also noted: time < 24 hr, dose 0.1 mg/kg, route oral. The series is classed as ADME, organism-based, Macaca mulatta.
Series [12] is described as follows: Cmax in monkey at 0.1 mg/kg, po. The series is classed as ADME, organism-based, Macaca mulatta. Also noted: dose 0.1 mg/kg, route oral. Conditions: rhesus monkey, in vivo.
Series [13] in a line: AUC (0 to 24 hrs) in monkey at 1 mg/kg, po. The series is classed as ADME, organism-based, Macaca mulatta. Further details: time < 24 hr, dose 1 mg/kg, route oral. The conditions noted are these: rhesus monkey, plasma.
Series [14] can be described thus: Cmax in monkey at 1 mg/kg, po. The format is ADME, organism-based, Macaca mulatta. Also noted: dose 1 mg/kg, route oral. Conditions: rhesus monkey, in vivo.
Series [15] can be described thus: Permeability across human Caco-2 cell membrane. The series is classed as ADME, cell-based. Conditions: read-out: permeability.
For another series, the target named is Cytochrome P450 3A4 (Homo sapiens, UniProt P08684). The experiment in a line: Inhibition of CYP3A4. The format is ADME. The gist of the method: (§3)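 CYP3A4, CYP2D6, CYP2C9 and CYP2C19 inhibition tested under both co-incubation and pre-incubation conditions; IC50 determined.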
Another series deals with Cytochrome P450 2D6 (Homo sapiens, UniProt P10635). The series is described as follows: Inhibition of CYP2D6. The series is classed as ADME. In short, it runs like this:
as §3

For a further series, the target named is Cytochrome P450 2C9 (Homo sapiens, UniProt P11712). The series is described as follows: Inhibition of CYP2C9. The series is classed as ADME. In short, it runs like this: as §3
Another series deals with Cytochrome P450 2C19 (Homo sapiens, UniProt P33261). The experiment in a line: Inhibition of CYP2C19. The series is classed as ADME. In short, it runs like this:
as §3

The next series has as its system Rhesus monkey. The experiment in a line: Antithrombotic activity in monkey Folts model. The series is classed as functional, organism-based. The conditions noted are these: Macaca mulatta. In short, it runs like this:
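Folts thrombosis model in anesthetized monkeys; escalating doses given intravenously in sequence to the same animal, alone or with ADP antagonist cangrelor; inhibition of cyclic flow reductions monitored.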

The target in series [16] is T2, PXR (nuclear receptor subfamily 1 group I member 2) (Homo sapiens, UniProt O75469).
T2 sequence (O75469 whole entry): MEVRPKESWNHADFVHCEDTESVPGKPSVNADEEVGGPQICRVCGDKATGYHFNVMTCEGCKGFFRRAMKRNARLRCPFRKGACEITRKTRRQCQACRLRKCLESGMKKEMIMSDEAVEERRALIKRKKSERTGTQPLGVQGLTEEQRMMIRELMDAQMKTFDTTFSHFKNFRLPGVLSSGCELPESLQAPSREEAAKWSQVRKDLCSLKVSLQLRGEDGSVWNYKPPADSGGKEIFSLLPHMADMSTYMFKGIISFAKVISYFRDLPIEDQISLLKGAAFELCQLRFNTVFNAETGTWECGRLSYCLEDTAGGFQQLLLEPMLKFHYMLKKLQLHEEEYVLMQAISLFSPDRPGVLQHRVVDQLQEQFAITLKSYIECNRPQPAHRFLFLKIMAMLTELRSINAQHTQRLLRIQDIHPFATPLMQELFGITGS
The experiment in a line: Induction of human PXR at 10 uM.

Cytochrome P450 3A4, sequence (P08684 whole entry): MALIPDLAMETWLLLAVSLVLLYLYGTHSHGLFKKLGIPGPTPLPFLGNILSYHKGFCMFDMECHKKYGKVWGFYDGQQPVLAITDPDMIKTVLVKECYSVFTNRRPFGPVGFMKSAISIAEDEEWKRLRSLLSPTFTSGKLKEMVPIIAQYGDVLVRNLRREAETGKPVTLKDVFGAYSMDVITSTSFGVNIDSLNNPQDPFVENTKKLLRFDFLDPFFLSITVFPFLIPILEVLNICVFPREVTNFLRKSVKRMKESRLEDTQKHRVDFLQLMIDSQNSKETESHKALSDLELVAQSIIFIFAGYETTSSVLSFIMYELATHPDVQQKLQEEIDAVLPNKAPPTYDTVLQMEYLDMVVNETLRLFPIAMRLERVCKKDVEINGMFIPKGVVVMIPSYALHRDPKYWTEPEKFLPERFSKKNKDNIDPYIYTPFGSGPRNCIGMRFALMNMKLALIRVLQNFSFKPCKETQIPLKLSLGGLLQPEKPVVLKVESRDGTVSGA
Cytochrome P450 2C19, sequence (P33261 whole entry): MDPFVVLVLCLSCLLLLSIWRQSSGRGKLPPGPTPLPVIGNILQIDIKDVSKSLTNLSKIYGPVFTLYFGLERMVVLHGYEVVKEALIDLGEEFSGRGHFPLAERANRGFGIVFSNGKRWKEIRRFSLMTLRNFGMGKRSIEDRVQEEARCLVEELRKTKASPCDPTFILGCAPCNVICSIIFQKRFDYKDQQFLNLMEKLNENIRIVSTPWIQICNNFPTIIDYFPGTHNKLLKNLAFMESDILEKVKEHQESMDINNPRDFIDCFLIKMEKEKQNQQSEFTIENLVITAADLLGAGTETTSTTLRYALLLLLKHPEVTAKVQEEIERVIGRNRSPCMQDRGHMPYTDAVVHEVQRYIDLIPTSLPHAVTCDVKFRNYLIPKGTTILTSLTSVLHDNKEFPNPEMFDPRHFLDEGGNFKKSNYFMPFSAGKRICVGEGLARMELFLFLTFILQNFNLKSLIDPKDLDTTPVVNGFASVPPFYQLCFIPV
Cytochrome P450 2C9, sequence (P11712 whole entry): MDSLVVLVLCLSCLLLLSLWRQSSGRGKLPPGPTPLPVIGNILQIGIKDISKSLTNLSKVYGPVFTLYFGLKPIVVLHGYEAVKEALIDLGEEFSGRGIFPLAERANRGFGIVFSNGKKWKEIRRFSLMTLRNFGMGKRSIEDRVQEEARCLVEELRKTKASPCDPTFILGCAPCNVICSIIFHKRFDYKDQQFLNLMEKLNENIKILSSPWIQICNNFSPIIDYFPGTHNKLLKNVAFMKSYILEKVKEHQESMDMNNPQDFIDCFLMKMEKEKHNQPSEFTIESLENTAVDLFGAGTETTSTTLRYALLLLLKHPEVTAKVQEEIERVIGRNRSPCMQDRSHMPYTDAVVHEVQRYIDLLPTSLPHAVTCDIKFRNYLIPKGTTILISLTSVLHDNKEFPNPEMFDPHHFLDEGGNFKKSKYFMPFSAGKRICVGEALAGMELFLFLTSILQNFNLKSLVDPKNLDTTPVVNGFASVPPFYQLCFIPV
Cytochrome P450 2D6, sequence (P10635 whole entry): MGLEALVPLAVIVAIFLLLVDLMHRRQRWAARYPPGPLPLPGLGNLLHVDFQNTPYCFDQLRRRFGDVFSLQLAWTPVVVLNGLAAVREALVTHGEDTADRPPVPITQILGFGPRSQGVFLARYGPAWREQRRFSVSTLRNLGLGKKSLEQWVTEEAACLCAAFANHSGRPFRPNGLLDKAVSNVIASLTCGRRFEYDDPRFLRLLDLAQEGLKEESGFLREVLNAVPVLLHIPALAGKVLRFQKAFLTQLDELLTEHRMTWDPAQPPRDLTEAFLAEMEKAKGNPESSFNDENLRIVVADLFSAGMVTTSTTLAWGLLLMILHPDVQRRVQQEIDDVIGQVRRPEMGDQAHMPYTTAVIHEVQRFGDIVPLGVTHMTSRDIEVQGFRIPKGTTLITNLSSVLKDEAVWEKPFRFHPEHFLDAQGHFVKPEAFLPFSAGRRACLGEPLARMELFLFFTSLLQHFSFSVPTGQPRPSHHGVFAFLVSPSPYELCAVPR

As for `CCOC(=O)N[C@@H]1CC[C@@H]2[C@@H](C1)C[C@H]1C(=O)O[C@H](C)[C@H]1[C@H]2/C=C/c1ccc(-c2ccccc2C#N)cn1`, the Ki (in general, a measure of affinity in units of concentration, obtained from inhibition or displacement) in series [1] stood at 15 nM. Moreover, in series [2], the solubility (kinetic) – broadly, solubility judged after dilution from a stock solution rather than from solid – stood at 12 µM (≈ 6 µg/mL). Besides, in series [3], the AUC (commonly the area under the concentration-time curve, a measure of exposure) was 5220 ng·h/mL. Moreover, the peak level in series [4] (Cmax) was 1570 ng/mL.

As to `CCOC(=O)N[C@@H]1CC[C@@H]2[C@@H](C1)C[C@H]1C(=O)O[C@H](C)[C@H]1[C@H]2/C=C/c1ccc(-c2cncnc2)cn1`, the Ki in series [1] came to 337 nM.

As for `CCOC(=O)N[C@@H]1CC[C@@H]2[C@@H](C1)C[C@H]1C(=O)O[C@H](C)[C@H]1[C@H]2/C=C/c1ccc(-c2cccc(OC)c2)cn1`, in [1], the Ki came to 12 nM. The kinetic solubility in series [2] was under 5 µM. In addition, the AUC in series [3] is 319 ng·h/mL. Besides, the Cmax (commonly the peak of the concentration-time curve) in series [4] came to 368 ng/mL.

Consider `CCOC(=O)N[C@@H]1CC[C@@H]2[C@@H](C1)C[C@H]1C(=O)O[C@H](C)[C@H]1[C@H]2/C=C/c1ccc(-c2cccc(F)c2)cn1` [VORAPAXAR], for which, in [1], the affinity corresponds to a Ki of 8 nM. The thermodynamic solubility (as a rule, the concentration in solution at equilibrium with solid) at 24 h in series [5] was determined as 2.8 µM (≈ 1.38 µg/mL). The solubility (kinetic) in [2] was under 5 µM. This molecule showed an AUC in series [3] of 3060 ng·h/mL. Moreover, in [4], the highest level (Cmax) was 974 ng/mL.

On to `CCOC(=O)N[C@@H]1CC[C@@H]2[C@@H](C1)C[C@H]1C(=O)O[C@H](C)[C@H]1[C@H]2/C=C/c1ccc(-c2ccncc2)cn1`, for which the Ki in series [1] worked out at 250 nM.

In series [1], `CCOC(=O)N[C@@H]1CC[C@@H]2[C@@H](C1)C[C@H]1C(=O)O[C@H](C)[C@H]1[C@H]2/C=C/c1ccc(-c2cc(C)ccn2)cn1` came in with a Ki of 144 nM.

In turn, `CCOC(=O)N[C@@H]1CC[C@@H]2[C@@H](C1)C[C@H]1C(=O)O[C@H](C)[C@H]1[C@H]2/C=C/c1ccc(-c2ccc(C)cn2)cn1` registered a Ki in series [1] of 42 nM.

On to `CCOC(=O)N[C@@H]1CC[C@@H]2[C@@H](C1)C[C@H]1C(=O)O[C@H](C)[C@H]1[C@H]2/C=C/c1ccc(-c2ccccn2)cn1`, for which the inhibition in vivo – broadly, the relative decrease from the control value, in per cent – at 0.1 mg/kg in the series with Platelet [6] came to 70%. For the same molecule, the inhibition result in the series on Platelet [7] and in the series with Platelet [8] was “Active” each time. Further, the Tmax – broadly, the time from dosing to the highest level – in series [9] stood at 60 min; in series [10] it was 30 min. The AUC(0-t) – broadly, the area under the concentration-time curve up to a stated or last time point – at 24 h in series [11] worked out at 50 ng·h/mL; in series [13], 2520 ng·h/mL. In addition, the Cmax is 16 ng/mL in series [12], 236 ng/mL in [14] and 3070 ng/mL in series [4]. The Papp in series [15] worked out at 28.3 ×10⁻⁶ cm/s. Besides, the Ki in series [1] was determined as 19 nM. In addition, the thermodynamic solubility at 24 h in [5] came out at 67 µM (≈ 31.9 µg/mL). The molecule also returned a solubility (kinetic) in series [2] of 75 µM (≈ 35.7 µg/mL). This molecule also yielded an AUC in series [3] of 10100 ng·h/mL. Further, the IC50 at Cytochrome P450 3A4, against Cytochrome P450 2D6, against Cytochrome P450 2C9 and at Cytochrome P450 2C19 was over 30000 nM each time. Also, the Activity entry in the series with Rhesus monkey is “Dose-dependent effect”. This molecule also showed an induction at 10 µM in series [16] of 0.13%.

The molecule `CCOC(=O)N[C@@H]1CC[C@@H]2[C@@H](C1)C[C@H]1C(=O)O[C@H](C)[C@H]1[C@H]2/C=C/c1ccc(-c2ccoc2)cn1` gave a Ki in [1] of 61 nM. In [2], this molecule displayed a solubility (kinetic) of 12 µM (≈ 5.57 µg/mL).

In [1], `CCOC(=O)N[C@@H]1CC[C@@H]2[C@@H](C1)C[C@H]1C(=O)O[C@H](C)[C@H]1[C@H]2/C=C/c1ccc(-c2nccs2)cn1` yielded a Ki of 75 nM.

In series [1], `CCOC(=O)N[C@@H]1CC[C@@H]2[C@@H](C1)C[C@H]1C(=O)O[C@H](C)[C@H]1[C@H]2/C=C/c1ccc(-c2cccnc2)cn1` registered a Ki of 240 nM.
